Experimental data as given in paper PMC4050191 (FEBS Open Bio, 2014).
Where “and” joins values, the source holds several entries; their conditions need not be identical. Equal values may be shown once. Read-outs that look alike come from different tables or passages of the source. Values belong to the molecule of their own block, whether it stands above or below them.

Tests used:
[1] = target: CK2 (catalytic α and regulatory β subunits complex) (Homo sapiens, UniProt P67870+P68400); assay: In vitro phosphorylation by CK2, HPLC quantification; assay type: biochemical; conditions: for reduction of phosphorylation by addition of Ca2+: CK2, 37 °C
Chain of CK2 (catalytic α and regulatory β subunits complex) (P68400 whole entry): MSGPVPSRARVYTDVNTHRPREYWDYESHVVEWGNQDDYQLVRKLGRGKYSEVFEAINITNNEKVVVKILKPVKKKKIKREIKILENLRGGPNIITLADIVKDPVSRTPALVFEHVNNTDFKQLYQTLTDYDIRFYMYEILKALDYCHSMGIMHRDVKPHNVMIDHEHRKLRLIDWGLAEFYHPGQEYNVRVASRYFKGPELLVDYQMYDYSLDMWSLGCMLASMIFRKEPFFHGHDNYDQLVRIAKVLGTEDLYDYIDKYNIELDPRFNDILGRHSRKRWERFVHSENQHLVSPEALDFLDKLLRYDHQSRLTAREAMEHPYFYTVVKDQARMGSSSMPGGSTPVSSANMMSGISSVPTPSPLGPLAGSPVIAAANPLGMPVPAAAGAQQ
Chain of CK2 (catalytic α and regulatory β subunits complex) (P67870 whole entry partner): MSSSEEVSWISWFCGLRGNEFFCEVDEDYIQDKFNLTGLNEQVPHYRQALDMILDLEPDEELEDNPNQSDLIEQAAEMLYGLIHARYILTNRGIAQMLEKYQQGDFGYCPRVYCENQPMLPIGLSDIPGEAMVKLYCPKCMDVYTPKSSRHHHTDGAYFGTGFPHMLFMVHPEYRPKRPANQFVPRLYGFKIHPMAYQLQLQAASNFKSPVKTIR

[2] = system: HsCen1 (full-length human centrin 1); assay: ITC, peptide binding to full-length HsCen1
Outline: (§1)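 Recombinant human centrin (full-length or C-terminal domain; Asp variants made by double-PCR mutagenesis) was expressed in E. coli BL21(DE3), heat-treated at 63 °C, then purified by ion-exchange, phenyl and gel-filtration chromatography. ITC at 30 °C: 10 μM centrin titrated with 100 μM N-acetylated, C-amidated peptide in 50 mM MOPS, 100 mM NaCl, pH 7.5, plus 1 mM CaCl₂ or 2 mM EDTA. Dilution heats subtracted; data fitted for n, Ka and ΔH.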

[3] = system: C-HsCen2-T138D; assay: ITC, peptide binding to C-HsCen2 T138D; parameters: species or system human; conditions: presence of Ca2+; versus C-HsCen2 wild type
Outline: as §1

[4] = system: C-HsCen2-S158D; assay: ITC, peptide binding to C-HsCen2 S158D; parameters: species or system human; conditions: versus C-HsCen2 wild type
Outline: as §1

[5] = system: C-HsCen2 T138D-S158D; assay: ITC, peptide binding to C-HsCen2 T138D-S158D; parameters: species or system human; conditions: presence of Ca2+; versus C-HsCen2 wild type
Outline: as §1

[6] = target: transducin β (Trd) 325-340 (UniProt P62873); assay: ITC, peptide titrated into centrin; conditions: reference: wild type C-HsCen1; sites T138
[7] = target: human centrin 1, full-length (human) (UniProt Q12798); assay: ITC
[8] = system: HsC1P (human centrin 1 phosphorylated by CK2 at T138); assay: ITC, peptide binding to CK2-phosphorylated HsCen1; conditions: EDTA / absence of Ca2+; phosphorylated versus unphosphorylated centrin 1
[9] = target: T1, C-terminal domain of human centrin 1 (M93-Y172) (human, UniProt Q12798 93-172); assay: ITC
[10] = target: T2, human centrin 1, full-length (human, UniProt Q12798 1-172); assay: ITC
T2 sequence: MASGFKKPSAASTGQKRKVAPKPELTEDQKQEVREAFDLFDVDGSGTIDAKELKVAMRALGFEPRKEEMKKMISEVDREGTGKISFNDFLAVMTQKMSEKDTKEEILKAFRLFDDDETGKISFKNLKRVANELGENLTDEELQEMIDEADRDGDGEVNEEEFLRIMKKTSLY

[11] = target: T3, human centrin 1 T138D, full-length (human, UniProt Q12798 1-172, T138D); assay: ITC
T3 sequence: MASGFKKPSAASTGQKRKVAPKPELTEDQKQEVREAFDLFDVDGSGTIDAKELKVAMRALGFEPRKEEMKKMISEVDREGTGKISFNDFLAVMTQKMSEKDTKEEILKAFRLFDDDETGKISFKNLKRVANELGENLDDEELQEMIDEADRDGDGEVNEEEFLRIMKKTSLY

[12] = target: T4, C-terminal domain of human centrin 2 T138D-S158D (human, UniProt P41208 93-172, T138D | S158D); assay: ITC
T4 sequence (P41208 93-172 T138D/S158D): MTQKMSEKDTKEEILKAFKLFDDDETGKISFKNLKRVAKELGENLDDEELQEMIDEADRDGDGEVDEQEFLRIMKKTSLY

[13] = target: T5, C-terminal domain of human centrin 2 (M93-Y172) (human, UniProt P41208 93-172); assay: ITC
T5 sequence (P41208 93-172): as the sequence (P41208 93-172 T138D/S158D) above, with D46T, D66S counted along it

[14] = target: T6, C-terminal domain of human centrin 2 T138D (human, UniProt P41208 93-172, T138D); assay: ITC
T6 sequence (P41208 93-172 T138D): as the sequence (P41208 93-172 T138D/S158D) above, with D66S counted along it

[15] = target: T7, C-terminal domain of human centrin 2 S158D (human, UniProt P41208 93-172, S158D); assay: ITC
T7 sequence (P41208 93-172 S158D): as the sequence (P41208 93-172 T138D/S158D) above, with D46T counted along it

[16] = target: T1, C-terminal domain of human centrin 1 …; assay: ITC; remark: listed apart in the source
[17] = target: T2, human centrin 1, full-length; assay: ITC; remark: listed apart in the source
[18] = target: T3, human centrin 1 T138D, full-length; assay: ITC; remark: listed apart in the source
[19] = target: T4, C-terminal domain of human centrin 2 …; assay: ITC; remark: listed apart in the source
[20] = target: T5, C-terminal domain of human centrin 2 …; assay: ITC; remark: listed apart in the source
[21] = target: T6, C-terminal domain of human centrin 2 …; assay: ITC; remark: listed apart in the source
[22] = target: T7, C-terminal domain of human centrin 2 …; assay: ITC; remark: listed apart in the source
[23] = target: C-terminal domain of human centrin 1 T138D (human); assay: ITC
[24] = after 5 h, without Ca2+ (Fig. 1A, B)
[25] = after 3 h at 37 °C, EGTA, HPLC peak integration
[26] = after 3 h at 37 °C, presence of Ca2+

Molecule: C-HsCen2: C-terminal domain (M93-Y172) of human centrin 2, recombinant; here as CK2 substrate
- protein phosphorylated by CK2 [1, 25]: 45%
- protein phosphorylated by CK2 [1, 26]: 15%
- protein phosphorylated by CK2 [1, 24]: 48%
- protein phosphorylated by CK2 ([1]; after 48 h, presence of Ca2+): 50%

Molecule: HsTrB, transducin β-derived peptide 325-340 (last WD repeat)
- Ka [7]: 170000 M⁻¹
- dH [7]: -12.2 kcal/mol

Molecule: human centrin 1 (HsCen1) C-terminal domain, 93-172 (from UniProt Q12798) C-HsCen1 T138D
- other: Ka [6]: weaker; reference 0.54 (0.3)

Molecule: C-HsCen1: C-terminal domain (M93-Y172) of human centrin 1, recombinant; here as CK2 substrate
- reduction of phosphorylation by addition of Ca2+ [1]: 30%
- protein phosphorylated by CK2 [1, 25]: 62%
- protein phosphorylated by CK2 [1, 26]: 30%
- protein phosphorylated by CK2 [1, 24]: 80%
- protein phosphorylated by CK2 ([1]; after 10 h, presence of EGTA): 95%
- protein phosphorylated by CK2 ([1]; after 48 h, presence of Ca2+): 80%
- time after which 95% phosphorylation was achieved ([1]; presence of Ca2+): 48 h

Molecule: HsTrBW332L, transducin β peptide 325-340 W332L
- Ka [7]: 130000 M⁻¹
- dH [7]: -10.6 kcal/mol

B2: HsSfi1R17inv, repeat 17 peptide of human Sfi1 in reversed sequence orientation (peptide)
peptide: Ac-TVWAQLARHLVSHQHHLDAR-NH2
- Ka [9]: 690000 M⁻¹
- dH [9]: -26.6 kcal/mol
- stoichiometry N [9]: 0.825
- dH [13]: -20.1 kcal/mol and -22 kcal/mol
- stoichiometry N [13]: 0.91 and 1.09
- Ka [16]: 1.49e+08 M⁻¹
- dH [16]: -21.6 kcal/mol
- stoichiometry N [16]: 0.8

B3: HsSfiR17, repeat 17 peptide of human Sfi1 (641-660) (peptide)
peptide: Ac-RADLHHQHSVLHRALQAWVT-NH2
- Ka [9]: 120000 M⁻¹
- dH [9]: -43.1 kcal/mol
- stoichiometry N [9]: 0.88
- Ka [10]: 347000 M⁻¹
- dH [10]: -19.2 kcal/mol
- stoichiometry N [10]: 1.12
- Ka [13]: 190000 M⁻¹
- dH [13]: -31.3 kcal/mol
- stoichiometry N [13]: 0.72
- Ka [14]: 230000 M⁻¹
- dH [14]: -9.76 kcal/mol
- stoichiometry N [14]: 0.75
- Ka [15]: 40000 M⁻¹
- dH [15]: -38.5 kcal/mol
- stoichiometry N [15]: 0.77
- Ka [16]: 1.25e+08 M⁻¹
- dH [16]: -18 kcal/mol
- stoichiometry N [16]: 1.21
- Ka [19]: 3.5e+07 M⁻¹
- dH [19]: -22.4 kcal/mol
- stoichiometry N [19]: 0.91
- Ka [20]: 1.82e+07 M⁻¹
- dH [20]: -20.2 kcal/mol
- stoichiometry N [20]: 0.95
- Ka [21]: 4.54e+07 M⁻¹
- dH [21]: -24.3 kcal/mol
- stoichiometry N [21]: 0.86
- Ka [22]: 1.01e+08 M⁻¹
- dH [22]: -25.9 kcal/mol
- stoichiometry N [22]: 0.7

B5: HsSfiR18, repeat 18 peptide of human Sfi1 (677-692) (peptide)
peptide: Ac-SQHNRQLLRGALRRWK-NH2
- Ka [9]: 3.56e+06 M⁻¹
- dH [9]: -29.8 kcal/mol
- stoichiometry N [9]: 1.03
- Ka [10]: 3.47e+06 M⁻¹
- dH [10]: -34.7 kcal/mol
- stoichiometry N [10]: 0.88
- Ka [11]: 875000 M⁻¹
- dH [11]: -36.4 kcal/mol
- stoichiometry N [11]: 0.83
- Ka [16]: 8.15e+07 M⁻¹
- dH [16]: -22.5 kcal/mol
- stoichiometry N [16]: 0.99
- Ka [17]: 2.49e+08 M⁻¹
- dH [17]: -35.5 kcal/mol
- stoichiometry N [17]: 0.88
- Ka [18]: 2.39e+08 M⁻¹
- dH [18]: -36.7 kcal/mol
- stoichiometry N [18]: 0.77

Other lines, results leading:

- reduction of phosphorylation by addition of Ca2+ [1]: 40%
- reduction of phosphorylation by the mutation versus wild type ([1]; after 5 h): 30%
- protein phosphorylated by CK2 [1, 24]: 50%
Molecule: C-HsCen1N131K: N131K variant of the C-terminal domain of human centrin 1

- factor of decrease of binding constant of HsCen1 compared with R18-Sfi1 ([2]; absence of Ca2+): 10
- factor of increase of affinity by the T138D mutation [3]: 3
- factor of reduction of affinity by the S158D mutation ([4]; absence of Ca2+): 4.7
- factor of increase of affinity by the S158D mutation ([4]; presence of Ca2+): 5
- factor of increase of affinity by the T138D-S158D double mutation [5]: 2
Molecule: 641-RADLHHQHSVLHRALQAWVT-660 [R17-Sfi1]

- other: Ka [6]: weaker; reference 0.54 (0.3)
Molecule: human centrin 1 (HsCen1) C-terminal domain, 93-172 (from UniProt Q12798) C-HsCen1 T138E

- increase in phosphorylation by the mutation versus wild type ([1]; after 5 h): 12%
- protein phosphorylated by CK2 [1, 24]: 60%
Molecule: C-HsCen2-K131N: K131N variant of the C-terminal domain of human centrin 2

- factor of reduction of the phosphorylation rate at T138 ([1]; C-HsCen2-S158D versus S158A variant, without Ca2+): 1.36
- factor of reduction of the phosphorylation rate at T138 ([1]; C-HsCen2-S158D, presence of Ca2+): 2.1
Molecule: C-HsCen2-S158D: S158D phosphomimetic variant of the C-terminal domain of human centrin 2

- equilibrium association constant Ka ([2]; presence of Ca2+, centrin 1, ITC, one-site binding model): 2.5 10^8 M^−1
- factor of reduction of binding by phosphorylation at T138 [8]: 10
Molecule: 677-SQHNRQLLRGALRRWK-692 [R18-Sfi1]

- Ka [9]: 8.25e+06 M⁻¹
- dH [9]: -28.1 kcal/mol
- Ka [10]: 1.22e+07 M⁻¹
- dH [10]: -28.4 kcal/mol
- stoichiometry N [10]: 0.98
- Ka [11]: 2.9e+06 M⁻¹
- dH [11]: -30.2 kcal/mol
- stoichiometry N [11]: 0.92
- Ka [12]: 800000 M⁻¹
- dH [12]: -26.8 kcal/mol
- Ka [13]: 7.35e+06 M⁻¹
- dH [13]: -29.3 kcal/mol
- stoichiometry N [13]: 0.95
- Ka [14]: 2.5e+06 M⁻¹
- dH [14]: -32.7 kcal/mol
- stoichiometry N [14]: 0.94
- dH [15]: -23.8 kcal/mol
- Ka [16]: 3.96e+07 M⁻¹
- dH [16]: -23.3 kcal/mol
- stoichiometry N [16]: 0.93
- Ka [17]: 5.25e+07 M⁻¹
- dH [17]: -28.4 kcal/mol
- stoichiometry N [17]: 1.04
- Ka [18]: 1.02e+08 M⁻¹
- dH [18]: -28.5 kcal/mol
- stoichiometry N [18]: 0.95
- dH [19]: -23.9 kcal/mol
- stoichiometry N [19]: 1.18
- Ka [20]: 5.27e+07 M⁻¹
- dH [20]: -23.4 kcal/mol
- stoichiometry N [20]: 0.81
- Ka [21]: 2.71e+07 M⁻¹
- dH [21]: -24 kcal/mol
- stoichiometry N [21]: 0.82
- Ka [22]: 4.31e+07 M⁻¹
- dH [22]: -23 kcal/mol
- stoichiometry N [22]: 0.89
B1: P17-XPC, 17-residue peptide of human XPC (peptide)
peptide: Ac-NWKLLAKGLLIRERLKR-NH2

- dH [23]: -9.97 kcal/mol
- Ka [18]: 180000 M⁻¹
- dH [18]: -8.14 kcal/mol
- stoichiometry N [18]: 0.75
B4: HsTrB, transducin β-derived peptide 325-340 (last WD repeat) (peptide)
peptide: Ac-MAVATGSWDSFLKIWN-NH2
